Experimental data as given in ChEMBL document CHEMBL1275586, “Phenotypic susceptibility to bevirimat in isolates from HIV-1-infected patients without prior exposure to bevirimat” (Antimicrob Agents Chemother, 2010).

How the values were obtained:
[1] = system: Human immunodeficiency virus 1; assay: Antiviral activity against antiretroviral-pretreated Human immunodeficiency virus 1 isolate 12 harboring Gag-capsid G357S and V362I mutant gene infected in human MT-2 cells by XTT assay relative to wild-type; format: functional, MT2
How it was run: (§1)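 Patient-derived Gag fragments were pooled as bacterial colonies to keep quasispecies diversity and ligated into the pXXLAI (HIV-1 LAI) backbone. Virus was made by transfecting 293T cells and harvesting supernatant 2 days later. MT-2 cells were infected at 37°C with an inoculum titrated to give an XTT signal-to-noise of 2.5–4.0. Cells were plated into drug dilutions, incubated 5 days at 37°C, and read by XTT absorbance (450−650 nm). EC50 was taken from percent cell death and expressed as fold change versus wild-type LAI.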

[2] = system: Human immunodeficiency virus 1; assay: Antiviral activity against Human immunodeficiency virus 1 isolate 39 harboring Gag-capsid G357S and V362I mutant gene and Gag-SP-1 T375A mutant gene infected in human MT-2 cells by XTT assay relative to wild-type; format: functional, MT2
How it was run: (§2)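 Patient Gag-protease (SfoI-XmaI) fragments were ligated into the pXXLAI backbone, with colonies pooled to keep quasispecies. Virus came from 293T transfection, harvested at 2 days. MT-2 infection at 37°C used an input giving XTT signal-to-noise of 2.5–4.0 (≈MOI 0.001). Cells at ≈17,000/well with drug dilutions, 5 days, 37°C; XTT 1 h, A450–650. EC50 from % cell death; fold change vs wild-type LAI.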

[3] = system: Human immunodeficiency virus 1; assay: Antiviral activity against antiretroviral-pretreated PI-resistant Human immunodeficiency virus 1 isolate 29 harboring Gag-SP-1 T375A mutant gene infected in human MT-2 cells by XTT assay relative to wild-type; format: functional, MT2; how it was run: as §1
[4] = system: Human immunodeficiency virus 1; assay: Antiviral activity against antiretroviral-pretreated PI-resistant Human immunodeficiency virus 1 isolate 28 infected in human MT-2 cells by XTT assay relative to wild-type; format: functional, MT2; how it was run: as §1
[5] = system: Human immunodeficiency virus 1; assay: Antiviral activity against Human immunodeficiency virus 1 isolate 36 harboring Gag-SP1 […], A374N and T375A mutant gene infected in human MT-2 cells by XTT assay relative to wild-type; format: functional, MT2; how it was run: as §2
[6] = system: Human immunodeficiency virus 1; assay: Antiviral activity against antiretroviral-pretreated PI-resistant Human immunodeficiency virus 1 isolate 9 harboring Gag-SP1 T375N and I376V mutant gene infected in human MT-2 cells by XTT assay relative to wild-type; format: functional, MT2; how it was run: as §1
[7] = system: Human immunodeficiency virus 1; assay: Antiviral activity against Human immunodeficiency virus 1 isolate 4 harboring Gag-capsid A146P, V159I, V215L, I223G/V, P255A, E312D and G357S mutant gene and protease L10R, S37N, M46L, I62V, L63P, A71V, V82T, L90M and I93L mutant gene infected in human MT-2 cells by XTT-assay relative to wild-type; format: functional, MT2; how it was run: as §2
[8] = system: Human immunodeficiency virus 1; assay: Antiviral activity against Human immunodeficiency virus 1 isolate 7 harboring Gap-SP-1 V362I mutant infected in human MT-2 cells by XTT-assay relative to wild-type; format: functional, MT2; how it was run: as §2
[9] = system: Human immunodeficiency virus 1; assay: Antiviral activity against Human immunodeficiency virus 1 isolate 8 harboring Gag-SP1 V362I mutant infected in human MT-2 cells by XTT-assay relative to wild-type; format: functional, MT2; how it was run: as §2
[10] = system: Human immunodeficiency virus 1; assay: Antiviral activity against Human immunodeficiency virus 1 isolates harboring deletion at T371 in Gag-SP-1 relative to wild-type; format: functional
How it was run: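 Site-directed mutants were made by two-round overlap PCR into the pXXLAI (HIV-1 LAI) backbone from an individual clone, then transfected into 293T cells, with supernatant harvested at 2 days. MT-2 cells were infected at an input giving an XTT signal-to-noise of 2.5–4.0, plated at ≈17,000 cells/well with drug dilutions, and read by XTT after 5 days. EC50 from % cell death; fold change vs wild-type LAI.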

[11] = system: Human immunodeficiency virus 1; assay: Antiviral activity against antiretroviral-pretreated PI-resistant Human immunodeficiency virus 1 isolate 2 harboring Gag-SP-1 S373A, A374G and T375A mutant gene infected in human MT-2 cells by XTT assay relative to wild-type
[12] = system: Human immunodeficiency virus 1; assay: Antiviral activity against Human immunodeficiency virus 1 isolate 20 harboring Gag-capsid I138L, V215L, V218P, H219Q, M228I, E230D, G248T, T280A, E312D, A340G and G357S mutant gene and protease L10F, A22V, D30N, S37N, K45R, I54L, I62V, L63P, A71V, V77I, I84V, N88D and Q92K mutant gene infected in human MT-2 cells by XTT-assay relative to wild-type; format: functional, MT2; how it was run: as §2
[13] = system: Human immunodeficiency virus 1; assay: Antiviral activity against Human immunodeficiency virus 1 isolate 37 harboring Gag-capsid V135I, I138P, V143I, Q182H, V215L/V, V218P/A, H219Q, I223V, E230D, N252S, T280A, R286K, K302R and G357S mutant gene and protease S37D, R41K, L63P and I93L mutant gene infected in human MT-2 cells by XTT-assay relative to wild-type; format: functional, MT2; how it was run: as §2
[14] = system: Human immunodeficiency virus 1; assay: Antiviral activity against Human immunodeficiency virus 1 isolate 25 harboring Gag-capsid I138M, S173A, V215L, N252S, I256T, S310T/S, A340G and E345D mutant gene and protease L10F, V11I, I13V, K20I, V32I, L33F, E34Q, E35D, M36I, S37N, K43T, M46I, F53Y, I54L, Q61N, I62V, L63T, I64V, A71L, T74S, L76V, I84V, L90M and I93L mutant gene infected in human MT-2 cells by XTT-assay relative to wild-type; format: functional, MT2; how it was run: as §2
[15] = system: Human immunodeficiency virus 1; assay: Antiviral activity against Human immunodeficiency virus 1 isolate 3 harboring Gag-capsid I138L, A146P, I147L, V159I, S176A, V215L, H219Q/H, T242N, G248A, T280V, A340G and G357S mutant gene and protease L10I, T31S/T, V32I, M36I/M, S37C, R41K, M46I, F53L, I54V, R57K, L63P, I64V, A71V, V82A and L90M mutant gene infected in human MT-2 cells by XTT-assay relative to wild-type; format: functional, MT2; how it was run: as §2
[16] = system: Human immunodeficiency virus 1; assay: Antiviral activity against Human immunodeficiency virus 1 isolate 6 harboring Gag-capsid I138L and V215L mutant gene and protease L10I, S37N, M46L, G48V, R57K, L63P, I66F, A71V, V82T and I84V mutant gene infected in human MT-2 cells by XTT-assay relative to wild-type; format: functional, MT2; how it was run: as §2
[17] = system: Human immunodeficiency virus 1; assay: Antiviral activity against Human immunodeficiency virus 1 isolate 31 harboring Gag-capsid I138L, S173T, V215L, I223N, M228L, G248Q, N252H, T280V and E312D mutant gene and protease I13V, K14R/K, M36I, S37N, I64V, H69K and I72V mutant gene infected in human MT-2 cells by XTT-assay relative to wild-type; format: functional, MT2; how it was run: as §2
[18] = system: Human immunodeficiency virus 1; assay: Antiviral activity against Human immunodeficiency virus 1 isolate 34 harboring Gag-capsid I138L, I147L, V159I, V215L, T280V, A309C, S310T, E312D and G357S mutant gene and protease L10I, I13V, E35D, S37N, I62V, L63P and I64M mutant gene infected in human MT-2 cells by XTT-assay relative to wild-type; format: functional, MT2; how it was run: as §2
[19] = system: Human immunodeficiency virus 1; assay: Antiviral activity against Human immunodeficiency virus 1 isolate 35 harboring Gag-capsid V159I, I223T, N252S, A326S/A, A340G and G357S mutant gene and protease I15V, G16E, E35D, S37N, L63H and I72V mutant gene infected in human MT-2 cells by XTT-assay relative to wild-type; format: functional, MT2; how it was run: as §2
[20] = system: Human immunodeficiency virus 1; assay: Antiviral activity against Human immunodeficiency virus 1 isolate 38 harboring Gag-capsid I138L, I147L, V215L, H219Q/H, I223V, N252H, P292S, A336S/A and A340G mutant gene and protease E35D, S37A and L63P mutant gene infected in human MT-2 cells by XTT-assay relative to wild-type; format: functional, MT2; how it was run: as §2
[21] = system: Human immunodeficiency virus 1; assay: Antiviral activity against Human immunodeficiency virus 1 isolate 29 harboring Gag-capsid I138M, A146P, R286K, T303V and A326S mutant gene and protease L10F, I13V, V32I, M36L, S37N, L38W, P39Q, M46I, I47V, I50V, I62V, L63P, A71I, I72V and V82A mutant gene infected in human MT-2 cells by XTT-assay relative to wild-type; format: functional, MT2; how it was run: as §2

Row | Compound | fold change (FC) [12] | fold change (FC) [13] | fold change (FC) [14] | fold change (FC) [15] | fold change (FC) [16] | fold change (FC) [17] | fold change (FC) [18] | fold change (FC) [19] | fold change (FC) [20] | fold change (FC) [21] | further results
1 | C=C(C)[C@@H]1CC[C@]2(C(=O)O)CC[C@]3(C)[C@H](CC[C@@H]4[C@@]5(C)CC[C@H](OC(=O)CC(C)(C)C(=O)O)C(C)(C)[C@@H]5CC[C@]43C)[C@@H]12 [BEVIRIMAT] |  |  |  |  |  |  |  |  |  |  | fold change (FC) [1]: >100; fold change (FC) [2]: >100; fold change (FC) [3]: >100; fold change (FC) [4]: 1.3; fold change (FC) [5]: 1.8; fold change (FC) [6]: 4.7; fold change (FC) [7]: >100; fold change (FC) [8]: >100; fold change (FC) [9]: >100; fold change (FC) [10]: 52.2; fold change (FC) [11]: >100
2 | Cc1cccc(C)c1OCC(=O)N[C@@H](Cc1ccccc1)[C@@H](O)C[C@H](Cc1ccccc1)NC(=O)[C@H](C(C)C)N1CCCNC1=O [LOPINAVIR] | 13.3 | 0.8 | 58.9 | 13 | 3.4 | 1.1 | 1.4 | 1 | 0.9 | 89.3 | 
3 | COC(=O)N[C@H](C(=O)N[C@@H](Cc1ccccc1)[C@@H](O)CN(Cc1ccc(-c2ccccn2)cc1)NC(=O)[C@@H](NC(=O)OC)C(C)(C)C)C(C)(C)C [ATAZANAVIR] | 51.9 | 0.9 | 184 | 15.1 | 29.2 | 1.9 | 1.6 | 0.9 | 1.2 | 3.2 | 
